SMILES strings stand for the structures. The source made the active and inactive calls. No cut-off for these calls is given here. Some results are limits rather than exact numbers.

The values that follow come from ChEMBL document CHEMBL3862030, “Identification of the minimum PAR4 inhibitor pharmacophore and optimization of a series of 2-methoxy-6-arylimidazo[2,1-b][1,3,4]thiadiazoles” (Bioorg Med Chem Lett, 2016).

Data set [1] has as its target T1, Proteinase-activated receptor 4 (Homo sapiens, UniProt Q96RI0).
T1 sequence (Q96RI0 whole entry): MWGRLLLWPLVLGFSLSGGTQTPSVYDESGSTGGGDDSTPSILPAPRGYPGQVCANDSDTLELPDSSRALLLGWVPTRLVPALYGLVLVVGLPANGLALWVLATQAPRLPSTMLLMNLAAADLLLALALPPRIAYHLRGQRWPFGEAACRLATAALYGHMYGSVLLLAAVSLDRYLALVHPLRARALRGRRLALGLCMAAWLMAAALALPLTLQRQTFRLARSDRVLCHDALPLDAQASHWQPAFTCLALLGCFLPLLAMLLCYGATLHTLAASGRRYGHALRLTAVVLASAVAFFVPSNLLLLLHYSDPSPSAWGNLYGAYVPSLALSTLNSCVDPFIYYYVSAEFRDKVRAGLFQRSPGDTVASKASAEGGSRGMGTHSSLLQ
Kind of data set: Antagonist activity at PAR4 in human platelets assessed as inhibition of activating peptide-induced PAC1 binding response preincubated for 20 mins followed by agonist addition for 20 mins by FITC-based flow cytometric analysis. The essentials: (§1)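 Human platelets were activated with 200 μM PAR4-AP. The read-outs were PAC-1 binding and P-selectin exposure, measured by flow cytometry.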

For data set [2], the target named is T1, Proteinase-activated receptor 4. Kind of data set: Antagonist activity at PAR4 in human platelets assessed as inhibition of gamma-thrombin-induced PAC1 binding response preincubated for 20 mins followed by agonist addition for 20 mins by FITC-based flow cytometric analysis. The essentials:
(§2)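 Human platelets were stimulated with γ-thrombin at 100 nM. Activation was read by flow cytometry as PAC-1 binding and P-selectin surface expression.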
Background: A flow cytometer gives signals particle by particle.

The nature of data set [3]: Lipophilicity, log P of the compound. It is filed as physicochemical. To be noted: octanol/water.
Data set [4] is described as follows: Fraction unbound in human plasma at 5 uM after 4 hrs by equilibrium dialysis method. Type of data set: ADME, cell-free. On the technique in general: Equilibrium dialysis compares concentrations on both sides of a semipermeable membrane.
Data set [5] is described as follows: Fraction unbound in rat plasma at 5 uM after 4 hrs by equilibrium dialysis method. Type of data set: ADME, cell-free.
A short description of data set [6]: Intrinsic clearance in human liver microsomes at 1 uM preincubated for 5 mins followed by NADPH addition measured after 3 to 45 mins by LC/MS/MS analysis. It is filed as ADME. To be noted: read-out: CLH.
A short description of data set [7]: Intrinsic clearance in rat liver microsomes at 1 uM preincubated for 5 mins followed by NADPH addition measured after 3 to 45 mins by LC/MS/MS analysis. Type of data set: ADME. Conditions: read-out: CLH. (Microsomes from liver hold many membrane-bound enzymes, among them those of drug oxidation.)
Data set [8] deals with Platelet. In words: Antiplatelet activity in human platelets assessed as inhibition of gamma thrombin-induced aggregation at 316 nM to 3.16 uM preincubated for 20 mins followed by gamma thrombin addition measured for 10 mins by aggregometer. Type of data set: functional, cell-based. A digest of the protocol: (§3)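 Aggregation was monitored for 10 min, with final % aggregation taken at that point. Data are means±SEM of at least three independent experiments, compared to controls by paired t-test.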

Data set [9] deals with Platelet. Kind of data set: Antiplatelet activity in human platelets assessed as inhibition of activating peptide-induced aggregation at 100 to 316 nM preincubated for 20 mins followed by activating peptide addition measured for 10 mins by aggregometer. Type of data set: functional, cell-based. To be noted: 316 nM to 1 uM, in the assay text read “316 nM to 1 uM” for “100 to 316 nM”. A digest of the protocol:
as §3

In data set [10] the target is T2, Proteinase-activated receptor 4 (Homo sapiens) (UniProt Q96RI0).
T2 sequence (whole entry): T1 sequence (Q96RI0 whole entry)
Conditions: 31.6 to 316 nM.

Data set [11] can be described thus: Fraction unbound in human plasma. Type of data set: ADME, cell-free.
A short description of data set [12]: Fraction unbound in rat plasma. It is filed as ADME, cell-free.
In data set [13] the target is T1, Proteinase-activated receptor 4. In words: Antagonist activity at PAR4 in human platelets assessed as inhibition of activating peptide-induced P-selectin activation. The essentials: as §1
For data set [14] the target is unchanged. In words: Antagonist activity at PAR4 in human platelets assessed as inhibition of gamma-thrombin-induced P-selectin activation. A digest of the protocol: as §2
Data set [15] addresses T3, Proteinase-activated receptor 1 (Homo sapiens, UniProt P25116).
T3 sequence (P25116 whole entry): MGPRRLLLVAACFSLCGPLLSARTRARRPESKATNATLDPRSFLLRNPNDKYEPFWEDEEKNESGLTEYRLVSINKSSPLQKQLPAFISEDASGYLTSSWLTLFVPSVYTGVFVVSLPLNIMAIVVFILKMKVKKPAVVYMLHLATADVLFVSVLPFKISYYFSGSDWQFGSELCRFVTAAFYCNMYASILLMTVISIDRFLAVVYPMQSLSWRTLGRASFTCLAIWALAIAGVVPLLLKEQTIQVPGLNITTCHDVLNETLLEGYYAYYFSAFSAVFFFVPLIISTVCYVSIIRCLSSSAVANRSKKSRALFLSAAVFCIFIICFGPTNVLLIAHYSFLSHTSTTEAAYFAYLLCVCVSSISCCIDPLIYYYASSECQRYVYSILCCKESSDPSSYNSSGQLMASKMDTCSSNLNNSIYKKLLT
In words: Antagonist activity at PAR1 in human platelets assessed as inhibition of activating peptide-induced PAC1 binding response.

In data set [16] the target is T3, Proteinase-activated receptor 1. Kind of data set: Antagonist activity at PAR1 in human platelets assessed as inhibition of activating peptide-induced P-selectin activation.
For data set [17], the target named is T2, Proteinase-activated receptor 4 (Homo sapiens). Kind of data set: Ratio of IC50 for PAR4 in human platelets assessed as inhibition of gamma-thrombin-induced PAC1 binding response to IC50 for PAR4 in human platelets assessed as inhibition of activating peptide-induced PAC1 binding response.
Data set [18] relates to Platelet. In words: Antiplatelet activity in human platelets assessed as inhibition of activating peptide-induced aggregation at 316 to 1000 nM preincubated for 20 mins followed by activating peptide addition measured for 10 mins by aggregometer. Type of data set: functional, cell-based. A digest of the protocol:
as §3

Data set [19] deals with Platelet. In words: Antiplatelet activity in human platelets assessed as inhibition of gamma thrombin-induced aggregation at 10 uM preincubated for 20 mins followed by gamma thrombin addition measured for 10 mins by aggregometer. Type of data set: functional, cell-based. The essentials:
as §3

Data set [20] concerns the target T2, Proteinase-activated receptor 4 (Homo sapiens). Conditions: 31.6 to 1000 nM.
Data set [21] addresses T1, Proteinase-activated receptor 4. Kind of data set: Antagonist activity at PAR4 (unknown origin) assessed as inhibition of activating peptide-induced receptor activation.
Data set [22] has the same target. In words: Antagonist activity at PAR4 (unknown origin) assessed as inhibition of gamma-thrombin-induced receptor activation.

The IC50 is the concentration that inhibits the measured activity by half. For the compound `COc1nn2cc(-c3cccc([N+](=O)[O-])c3)nc2s1`, the IC50 in [1] was > 10000 nM.
Still for that read-out and setting: with `COc1nn2cc(-c3ccc(O)cc3)nc2s1` the figure was > 10000 nM.
For `COc1nn2cc(-c3ccccc3Cl)nc2s1`, the IC50 in data set [1] came out at 437 nM.
As to `COc1nn2cc(-c3ccccc3)nc2s1`, the 50% inhibitory concentration (IC50) in data set [1] was determined as 757 nM.
The same measure, in the same setting: with `CN(C)c1nn2cc(-c3c(F)cccc3F)nc2s1` the figure was 3400 nM; with `COc1nn2cc(-c3ccc(S(C)(=O)=O)cc3)nc2s1`, 1200 nM.
Regarding `COc1nn2cc(-c3ccc(OC(F)F)cc3)nc2s1`, the IC50 in data set [2] was 2540 nM.
As a reminder, the logP is the decadic logarithm of the partition coefficient of the neutral form, usually between octanol and water. Regarding `COc1nn2cc(-c3ccc(C(F)(F)F)cc3)nc2s1`, in data set [3], the logP is on record as > 4. For the same compound, the Fu in [4] and in data set [5] was 0.006 to 0.014 each time. Moreover, the results for the CLint scaled at 1 µM in [6] and in data set [7] were 13.6 to 19.9 mL/min/kg and 46.3 to 58.3 mL/min/kg, respectively. Moreover, the inhibition result in data set [8], in data set [9] and in data set [10] was “Active” each time.
What is called fraction unbound is the share of the substance not bound to proteins or other matrix. Lower therefore signals extensive binding. On to `COc1cc(OCc2csc(-c3ccccc3)n2)c2cc(-c3cn4nc(OC)sc4n3)oc2c1`, for which the fraction unbound in data set [11] and in [12] was < 0.001 each time.
For `COc1nn2cc(-c3cc(C(F)(F)F)cc(C(F)(F)F)c3)nc2s1`, the IC50 in data set [2] was found to be 5620 nM.
`CNc1nn2cc(-c3c(F)cccc3F)nc2s1`: in data set [1], the IC50 was > 10000 nM.
On the same count and under the same terms, to `COc1ccc(-c2cn3nc(OC)sc3n2)cc1` belongs 592 nM.
Regarding `COc1nn2cc(-c3cccc(Cl)c3)nc2s1`, the IC50 is 72.8 nM in data set [1] and > 10000 nM in [2].
On to `COc1nn2cc(-c3cc4cc(OC(F)(F)F)ccc4n3C)nc2s1`, for which the 50% inhibitory concentration (IC50) in [1] is 20 to 21 nM; in data set [2] it was 1000 nM; in data set [13] it was 20 nM; in data set [14] it was 1000 nM; in data set [15] it was > 10000 nM; in data set [16], > 10000 nM. Further, the Ratio IC50 in data set [17] was 50. The inhibition entry in data set [18] and in [19] was “Active” in each case.
Take `COc1nn2cc(-c3ccc(Cl)cc3)nc2s1`: the logP in [3] is on record as > 4. In addition, the Fu in data set [4] and in data set [5] was 0.006 to 0.014 in each case. In addition, the figures for the CLint scaled at 1 µM in data set [6] and in data set [7] were 13.6 to 19.9 mL/min/kg and 46.3 to 58.3 mL/min/kg, respectively. Further, the inhibition result in data set [18], in [8] and in data set [20] was “Active” in each case.
`COc1nn2cc(-c3cc4ccccc4o3)nc2s1`: the IC50 in [21] is 1.69 nM; in [22] it was 58.8 nM.
With `COc1nn2cc(-c3ccc(OC(F)(F)F)cc3)nc2s1`, in data set [3], the logP is recorded as > 4. Moreover, the Fu in data set [4] and in data set [5] was 0.006 to 0.014 in each case. Moreover, the CLint scaled at 1 µM in [6] was in the range of 13.6 to 19.9 mL/min/kg; in data set [7], 46.3 to 58.3 mL/min/kg. Besides, the inhibition entry in data set [8], in [9] and in data set [10] was “Active” each time.
`COc1nn2cc(-c3cccc(F)c3)nc2s1`: the IC50 in [1] was 675 nM.
Same read-out and setting: to `COc1nn2cc(-c3ccc(C)cc3)nc2s1` belongs 57.2 nM.
Same read-out and setting: with `COc1nn2cc(-c3ccc(C#N)cc3)nc2s1` the figure was 937 nM; with `COc1nn2cc(-c3ccccc3[N+](=O)[O-])nc2s1`, 4840 nM.
